Experimental findings from ChEMBL document CHEMBL1123658, “1-(2-pyridinyl)piperazine derivatives with antianaphylactic, antibronchospastic, and mast cell stabilizing activities” (J Med Chem, 1987) are described below.

One data set deals with Cavia porcellus. Put plainly: Antibronchospatic activity determined by histamine stimulated bronchospasm inhibition in guinea pigs after(i.v.) administration. The data set is classed as functional, Bronchiole. The method in brief: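 Guinea pigs, Konzett–Rössler preparation. Bronchospasm was induced with histamine. Compound was given iv (1 mL/kg) 1 min before the agonist, dissolved in saline or saline with slight excess HCl or CH3SO3H (pH 3.5–4). Three doses were tested in duplicate, chosen to give 20–90% inhibition. ID75 was read graphically from log dose–response curves.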

Data set [1] has as its system Rattus norvegicus. Put plainly: Rat PCA Test(50% inhibition of spot areas)in the female albino rats after (ip) administration in 10% aqueous acacia gum; Value ranges from(42-57). The data set is classed as functional. The conditions noted are these: read-out: ID50 (the source's name). The method in brief: (§1)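 Female albino rats (200–250 g) received intradermal ventral injections of rat anti-egg-albumin antiserum; donors were raised with egg albumin im plus H. pertussis ip, and serum was taken at 12 days. 24 h later, compound was given ip in 10% acacia gum (10 mL/kg), 10 rats/group. Challenge 30 min later was iv 0.3% egg albumin plus 1% Evans blue. Blued areas were measured 30 min after challenge.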

The nature of data set [2]: In vivo toxic effect was determined in mouse after intraperitoneal administration with 10% aqueous acacia gum; value ranges from 0.41-0.93. Format: toxicity, organism-based. The conditions noted are these: ip. The method in brief: (§2)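 Female albino mice (20-30 g), 10 animals per dose, dosed intraperitoneally with compound in solution or suspension; compounds tested as salts unless noted. Mortality was recorded over 7 days.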

A short description of data set [3]: In vivo toxic effect was determined in mouse after oral administration with 10% aqueous acacia gum;Value ranges from(1.30-1.80). Format: toxicity, organism-based. The procedure, abridged: (§3)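 Female albino mice, 20-30 g. Compound given orally as solution or suspension in 10% aqueous acacia gum, 10 animals per dose. Deaths recorded over 7 days.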
Data set [4] in a line: In vivo toxic effect was determined in mouse after intraperitoneal administration with 10% aqueous acacia gum; value ranges from 0.54-0.99. Format: toxicity, organism-based. The conditions noted are these: ip. The procedure, abridged: as §2
A short description of data set [5]: In vivo toxic effect was determined in mouse after oral administration with 10% aqueous acacia gum; value ranges from 0.94-1.65. The data set is classed as toxicity, organism-based. The method in brief: as §3
Data set [6] deals with Rattus norvegicus. Put plainly: Rat PCA Test(50% inhibition of spot areas)in the female albino rats after (ip) administration in 10% aqueous acacia gum. The conditions noted are these: read-out: ID50 (the source's name). Format: functional. The procedure, abridged: as §1
Data set [7] is described as follows: In vivo toxic effect was determined in mouse after intraperitoneal administration with 10% aqueous acacia gum; value ranges from 1.35-1.82. The settings on record: ip. Format: toxicity, organism-based. The method in brief: as §2
For data set [8], the system named is Rattus norvegicus. Put plainly: Rat PCA Test(50% inhibition of spot areas)in the female albino rats after (ip) administration in 10% aqueous acacia gum; value ranges from 78-93. Format: functional. The settings on record: read-out: ID50 (the source's name). The procedure, abridged:
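Antiserum came from female rats given 1% egg albumin in 0.9% NaCl intramuscularly plus Haemophilus pertussis vaccine (2 × 10^10 organisms) intraperitoneally, and was collected 12 days later. Recipient rats (200-250 g) got it intradermally at a ventral site. After 24 h, groups of 10 received vehicle or compound ip. At 30 min they were challenged iv with 0.3% egg albumin plus 1% Evans blue. Blued skin areas were measured 30 min later.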

Data set [9] is described as follows: In vivo toxic effect was determined in mouse after intraperitoneal administration with 10% aqueous acacia gum; value ranges from 0.66-1.99. The conditions noted are these: ip. The data set is classed as toxicity, organism-based. The procedure, abridged:
as §2

Data set [10] can be described thus: In vivo toxic effect was determined in mouse after oral administration with 10% aqueous acacia gum; value ranges from 0.93-1.70. The data set is classed as toxicity, organism-based. The procedure, abridged: as §3
The subject of data set [11] is Rattus norvegicus. In words: Inhibition of mast cell degranulation was assessed in female albino rats at a dose of 32 umol/kg iv. The data set is classed as functional.
For data set [12], the system named is Rattus norvegicus. In words: Rat PCA Test(50% inhibition of spot areas)in the female albino rats after oral administration in 10% aqueous acacia gum; value ranges from 119-331. Format: functional. The settings on record: read-out: ID50 (the source's name). The method in brief: (§4)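 Female rats (200-250 g) were passively sensitized by ventral intradermal anti-egg-albumin antiserum. This was raised in rats by intramuscular 1% egg albumin plus ip H. pertussis vaccine, with serum taken at 12 days. After 24 h, groups of 10 were dosed orally with compound or vehicle (10 mL/kg). At 60 min, iv challenge used 0.3% egg albumin with 1% Evans blue. Blued areas were measured after 30 min.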

For data set [13], the system named is Rattus norvegicus. Put plainly: Rat PCA Test(50% inhibition of spot areas)in the female albino rats after (ip) administration in 10% aqueous acacia gum; value ranges from 40-122. The settings on record: read-out: ID50 (the source's name). Format: functional. The method in brief: as §1
A short description of data set [14]: In vivo toxic effect was determined in mouse after intraperitoneal administration with 10% aqueous acacia gum; value ranges from 0.96-1.77. The conditions noted are these: ip. Format: toxicity, organism-based. The procedure, abridged: as §2
Data set [15] in a line: In vivo toxic effect was determined in mouse after oral administration with 10% aqueous acacia gum; value ranges from 1.72-3.90. Format: toxicity, organism-based. The method in brief:
as §3

The nature of data set [16]: In vivo toxic effect was determined in mouse after intraperitoneal administration with 10% aqueous acacia gum; value ranges from 0.56-0.94. Format: toxicity, organism-based. The settings on record: ip. The procedure, abridged:
as §2

The nature of data set [17]: In vivo toxicity in mouse after oral administration with 10% aqueous acacia gum. The data set is classed as organism-based. The method in brief:
as §3

For data set [18], the system named is Rattus norvegicus. In words: Rat PCA Test(50% inhibition of spot areas)in the female albino rats after oral administration in 10% aqueous acacia gum. The conditions noted are these: read-out: ID50 (the source's name). Format: functional. The procedure, abridged: as §4
The nature of data set [19]: In vivo toxic effect was determined in mouse after intraperitoneal administration with 10% aqueous acacia gum; value ranges from 0.94-1.40. The data set is classed as toxicity, organism-based. The conditions noted are these: ip. The method in brief:
as §2

A short description of data set [20]: In vivo toxic effect was determined in mouse after oral administration with 10% aqueous acacia gum value ranges from 1.63-2.93. Format: toxicity, organism-based.
Data set [21] concerns Rattus norvegicus. Put plainly: Rat PCA Test(50% inhibition of spot areas)in the female albino rats, using Goose and Blair method by dissolving or suspended the compound in 10% aqueous acacia gum and administered perorally.; Value ranges from (26-199). The settings on record: po, read-out: ID50 (the source's name). Format: functional. The procedure, abridged:
as §4

Data set [22] deals with Rattus norvegicus. Put plainly: Rat PCA Test(50% inhibition of spot areas)in the female albino rats after (ip) administration in 10% aqueous acacia gum; value ranges from 35-79. Format: functional. The conditions noted are these: read-out: ID50 (the source's name). The procedure, abridged:
as §1

Data set [23] is described as follows: In vivo toxic effect was determined in mouse after intraperitoneal administration with 10% aqueous acacia gum; value ranges from 0.97-2.74. The data set is classed as toxicity, organism-based. The conditions noted are these: ip. The procedure, abridged:
as §2

Data set [24] in a line: In vivo toxic effect was determined in mouse after oral administration with 10% aqueous acacia gum; value ranges from 0.97-1.87. Format: toxicity, organism-based. The method in brief:
as §3

Data set [25] deals with Rattus norvegicus. In words: Rat PCA Test(50% inhibition of spot areas)in the female albino rats after (ip) administration in 10% aqueous acacia gum; value ranges from 164-246. Format: functional. The settings on record: read-out: ID50 (the source's name). The procedure, abridged:
as §1

In the next data set the test system is Mus musculus. Put plainly: In vivo toxic effect was determined in mouse after intraperitoneal administration with 10% aqueous acacia gum; NA means poorly absorbed. Format: toxicity, organism-based. The settings on record: ip. The procedure, abridged:
as §2

For orientation: LD50 means the dose expected to kill half of the subjects tested. What is called inhibition in vivo is the share of the control response that was lost under treatment. Low values mean little suppression, high ones strong suppression.

In the data set on Cavia porcellus, `CC(=O)c1ccc(NC(=O)CCN2CCN(c3ccccn3)CC2)cc1.Cl.Cl` came in with an ID75 of 0.02 µM/kg. Besides, the ED50 in the data set with Rattus norvegicus [1] was 49 µmol/kg. Further, the LD50 amounted to 480 µmol/kg in data set [2] and 1500 µmol/kg in [3].
`CC(=O)c1cccc(NC(=O)CCN2CCN(c3ccccn3)CC2)c1.Cl.Cl` registered an ID75 in the data set with Cavia porcellus of 0.2 µM/kg. In addition, the LD50 in data set [4] was 680 µmol/kg; in data set [5], 1110 µmol/kg.
On to `COC(=O)CC(C)N1CCN(c2ccccn2)CC1.O=C(O)/C=C\C(=O)O.O=C(O)/C=C\C(=O)O` (stereo not drawn), for which the ID75 in the data set with Cavia porcellus was determined as 2.37 µM/kg. Further, the ED50 in the data set with Rattus norvegicus [6] is greater than 404 µmol/kg. In [7], this compound returned an LD50 of 1350 µmol/kg.
For the compound `Cl.Cl.O=C(CCN1CCN(c2ccccn2)CC1)Nc1c(Cl)cccc1Cl`, in the data set with Cavia porcellus, the ID75 was 0.4 µM/kg. In the data set on Rattus norvegicus [8], the ED50 was 85 µmol/kg. Besides, the LD50 was found to be 800 µmol/kg in [9] and 1240 µmol/kg in data set [10].
`Cl.Cl.O=C(CCN1CCN(c2ccccn2)CC1)Nc1ccccc1Cl` came in with an inhibition in vivo at 32 µmol/kg in the data set on Rattus norvegicus [11] of 0%. For the same compound, the ED50 in the data set on Rattus norvegicus [12] is 199 µmol/kg; in the data set with Rattus norvegicus [13], 70 µmol/kg. The LD50 in data set [14] amounted to 1290 µmol/kg; in data set [15] it was 2640 µmol/kg.
With `Cc1cc(C)c(C)c(NC(=O)CN2CCN(c3ccccn3)CC2)c1C`, in the data set with Cavia porcellus, the ID75 is greater than 23.5 µM/kg. For the same compound, the ED50 in the data set with Rattus norvegicus [6] was greater than 212 µmol/kg. Moreover, in [16], the LD50 stood at 650 µmol/kg.
Compound `O=C(CCN1CCN(c2ccccn2)CC1)Nc1ccc(NC(=O)Nc2ccccc2)cc1` gave an ID75 in the data set with Cavia porcellus of 0.31 µM/kg. In addition, in the data set on Rattus norvegicus [6], the ED50 is greater than 225 µmol/kg. Further, the LD50 in data set [17] is greater than 6700 µmol/kg.
As for `CC(C)Sc1ccc(NC(=O)CCN2CCN(c3ccccn3)CC2)cc1`, the ID75 in the data set on Cavia porcellus amounted to 0.8 µM/kg. Also, the figures for the ED50 in the data set with Rattus norvegicus [6] and with Rattus norvegicus [18] were greater than 120 µmol/kg and greater than 221 µmol/kg, respectively. For the same compound, the figures for the LD50 in data set [19] and in data set [20] were 1140 µmol/kg and 2180 µmol/kg, respectively.
The compound `O=C(CCN1CCN(c2ccccn2)CC1)Nc1ccccc1` yielded an inhibition in vivo at 32 µmol/kg with Rattus norvegicus [11] of 12%. Also, the ED50 in the data set with Rattus norvegicus [21] turned out to be 72 µmol/kg; with Rattus norvegicus [22] it was 53 µmol/kg. Moreover, the figures for the LD50 in data set [23] and in [24] were 1160 µmol/kg and 1350 µmol/kg, respectively.
`NC(=O)Nc1ccc(NC(=O)CCN2CCN(c3ccccn3)CC2)cc1` had an ID75 in the data set on Cavia porcellus of 0.25 µM/kg. In addition, the ED50 with Rattus norvegicus [25] is 194 µmol/kg; in the data set on Rattus norvegicus [18], greater than 271 µmol/kg. This compound gave an LD50 in [17] greater than 8100 µmol/kg.
Compound `NS(=O)(=O)c1ccc(NC(=O)CCN2CCN(c3ccccn3)CC2)cc1` yielded an ID75 with Cavia porcellus of 0.19 µM/kg. Besides, in the data set with Rattus norvegicus [6], the ED50 was greater than 257 µmol/kg. The LD50 in data set [17] was greater than 7700 µmol/kg; in the data set with Mus musculus, “Not Active”.
